Compound activity as filed in PubChem.
PolyA inhibitor – inhibitors of polyadenylation in S. cerevisiae; S. cerevisiae SKY197-pL101 polyadenylation reporter, beta-gal luminescence; efflux-impaired pdr1/pdr3 knockout yeast; score 100 = 6 SD above DMSO; activity score, % at 12 µM; hit rate 0.02% among 300,000;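 active = lowest replicate activity score at least 50, where 100 means six control SD above control mean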;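 also: yeast exposed to compound for 9 h at 30 °C; higher score means more reporter readthrough which indicates perturbed polyadenylation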
AHR activator – activators of human aryl hydrocarbon receptor. activation, % at 5 µM. AHR-responsive luciferase reporter cells, luminescence. P35869. hit rate 2.5% among 320,000; in the data active = activation above about 47%
HSF1 inhib – HSF1 inhibition; NIH3T3-HGL HSE-luciferase, MG132-induced, luminescence 8 h; stronger effect = lower value; hit rate 0.77% among 300,000; activity change, negative = inhibition, % at 7.5 µM (by protocol);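 active = more than half of replicate wells show activity change below -50%, luminescence cut by over half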;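 also: luciferase reports HSF-1 transcriptional activity via heat shock element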
Hsp70 act – switches on Hsp70 transcription | HeLa Hsp70 promoter luciferase reporter, luminescence; scaled: vehicle 0, proteasome-inhibitor control 100% | activation, % at 10 µM | hit rate 0.04% among 200,000;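 active = activation above the mean across all tested compounds plus 3 SD, cutoff set per campaign, cut at about 5.5% in these data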
STAT3 act – increases IL-6 driven STAT3 reporter signal. U3A cells, IL-6 STAT3-luciferase reporter, luminescence; 100% = signal with IL-6 EC80 alone. activation (% of control), % at 5.6 µM. hit rate 0.91% among 190,000. AID 871;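 active = activation above the screen-wide mean of compound activation plus 3 SD, cut at about 130% in these data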
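Test system: human U3A cells carrying STAT3-luciferase construct; control set: IL-6-only wells as 100% reference; timing: compound pre-incubation 1 h before IL-6, then 6 h stimulation at 37 °C; also added: IL-6 stimulus at 33 ng/mL final; evaluation: % activation versus median of IL-6-stimulated wells; detection: reporter luminescence signal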
PERK inh – human PERK inhibition, primary cell-based screen. hit rate 0.17% among 220,000. CHO PERK-DD fusion, SEAP luminescence translation reporter. inhibition, % at 5.6 µM;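 active = inhibition above the mean inhibition of all tested compounds plus 3 SD, set separately per screening campaign, cut at about 2.9% in these data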;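 also: PERK kinase domain activated by AP20187 dimerizer at 100 nM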
A number is an active result; – = inactive; · = no result shown. A selection: hits, their analogues and other compounds. The true share with any hit is near 3.6%.

SMILES	PolyA inhibitor	AHR activator	HSF1 inhib	Hsp70 act	STAT3 act	PERK inh
O=C(O)c1ccc(/C=N/Nc2ncc(C(F)(F)F)cc2Cl)cc1	–	–	–	·	·	–
Cc1ccc2[nH]c3c(N4CCOCC4)ncnc3c2c1	–	73	–	–	–	–
COc1ccc(C(=O)O/N=C(\N)Cc2ccc([N+](=O)[O-])cc2)c(OC)c1	–	–	–	·	·	–
CCOC(=O)C1CCCN(CCC(=O)Nc2cc(OC)ccc2OC)C1 (configuration not stated)	–	–	-51.5	·	·	·
O=C(CC(C(=O)O)c1c[nH]c2ccccc12)c1ccccc1 (configuration not stated)	–	–	–	–	135.6	–
O=C(NCCCN1CCOCC1)c1cc(-c2ccccc2)nc2ccccc12	–	–	–	·	·	·
C/C(=N\NC(=S)Nc1ccc(C(C)C)cc1)c1ccc2c(c1)OCO2	–	–	–	–	–	–
O=C(/C=C/c1ccc2c(c1)OCO2)N1CCOCC1	–	55	–	–	–	–
CC(=O)Nc1ccc(NC(=O)CNC(=O)c2cccc(C)c2)cc1	–	–	–	·	·	·
CN(CCCC(=O)NCCc1ccccc1)S(=O)(=O)c1ccc([N+](=O)[O-])cc1	–	–	–	·	·	·
COC1C=CC=C(C)C(=O)NC2=CC(=O)C(N)=C(CC(C)CC(OC)C(O)C(C)C=C(C)C1OC(N)=O)C2=O (configuration not stated)	·	·	69	·	·	·
CCn1c(SCC(=O)c2c(N)n(C3CC3)c(=O)[nH]c2=O)nnc1-c1ccoc1C	·	–	·	·	·	·
COc1ccc(-n2ncc3c(NCCCN4CCOCC4)ncnc32)cc1	–	–	-54.7	–	–	–
C/C(=N\O)c1noc(C)c1C(=O)Nc1nccs1	–	50	–	·	·	·
c1ccc2c(c1)[nH]c1c(N3CCCC3)ncnc12	–	65	–	–	–	–
Cc1[nH]c2ccccc2c1/C=N/NC(=O)c1ccccc1	–	68.4	–	·	·	·
Cc1ccc(SCc2nc(N)nc(Nc3ccccc3C)n2)c(C)c1	–	–	–	–	–	–
CNc1nc(-c2c(C)n(C)c3ccc(OC)cc23)cs1	–	–	–	·	·	·
Cc1cccc(N/C=C/C(=O)c2cccs2)c1C	–	59	–	–	–	–
Cc1cc(C(=O)Nc2sc3c(c2C#N)CCC3)no1	–	–	–	–	–	–
COc1ccc2[nH]c3c(N4CCN(Cc5ccc6c(c5)OCO6)CC4)ncnc3c2c1	–	–	–	–	–	–
CS(=O)(=O)N1CCN(c2ccccc2NC(=O)c2ccc(Cl)cc2)CC1	–	79	–	–	–	–
COC(=O)[C@]1(CC(C)C)N[C@H](c2ccc(-c3ccc(F)cc3)c(OC)c2)[C@@H]2C(=O)N(C)C(=O)[C@@H]21	–	–	–	·	·	·
COc1cc(C(=O)Nc2cccc3c2CCCC3)cc(OC)c1OC	–	–	–	·	·	·
Cc1nn(-c2ccccc2)nc1C(=O)Nc1ccc2[nH]ncc2c1	–	52	–	·	·	–
SMILES	PolyA inhibitor	AHR activator	HSF1 inhib	Hsp70 act	STAT3 act	PERK inh
CCc1cc(C(=O)Nc2ncccc2O)sc1C	–	77.6	–	·	·	·
COc1cc(OC)c(OC)cc1/C=N/NC(=S)NCC1CCCO1 (configuration not stated)	–	–	-70	–	–	–
Cc1[nH]c2ccc3ccccc3c2c(=O)c1C/C=C/Cl	–	47.2	–	·	·	·
Cc1cccc(NC(=O)CCS(=O)(=O)c2ccc(Cl)cc2)c1	–	–	–	·	·	·
Cc1ccc(NC(=O)CCN2CCCCC2)cc1	–	–	-63	·	·	·
COc1ccc(C2SCC(=O)N2c2c(C)n(C)n(-c3ccccc3)c2=O)cc1OC (configuration not stated)	67	–	–	–	–	–
CCc1ccc(S(=O)(=O)/N=C2\C=C(Nc3ccc(C(=O)O)cc3)C(=O)c3ccccc32)cc1	–	–	–	·	·	·
COCCCNC(=O)C1=CCN(S(=O)(=O)c2ccc(OC)cc2)CC1	–	–	–	·	·	·
O=C(NC1CCCCC1)C1CCCN(S(=O)(=O)c2cccc3cccnc23)C1 (configuration not stated)	–	–	–	·	·	–
O=C(Nc1nc2c(Cl)cccc2s1)C1CC1	–	55	–	·	·	·
O=C(O)c1cnc2[nH]c3ccccc3n2c1=O	–	–	–	·	·	–
Cc1ccc(Nc2nc(N)nc(CSc3ncccn3)n2)cc1	–	67.8	–	–	–	–
CCN(CC)c1ncnc2sc(C(=O)N3CCN(c4ccccc4)CC3)c(C)c12	–	–	–	–	–	–
CCc1ccc(C2C(C#N)=C(N)N(N(C)C)C3=C2C(=O)CCC3)cc1 (configuration not stated)	–	–	–	·	·	·
Cc1ccccc1C(=O)Nc1nnc(CC(=O)N/N=C/c2ccco2)s1	–	–	-79.5	·	·	–
Nc1ccc2c(c1)Nc1ccccc1CC2	–	50	–	–	–	–
COc1ccccc1NC(=O)Cn1ncc2c1-c1ccccc1OC2	–	58.5	–	–	–	–
CCn1cc(C(=O)NCCCOC)c(=O)c2cc(S(=O)(=O)N3CCCC3)ccc21	–	–	–	·	·	·
O=C(c1cccnc1)c1ncc(C(F)(F)F)cc1Cl	–	–	–	·	·	·
O=C(Nc1nnc(-c2cccnc2)s1)c1cccs1	–	–	–	·	·	–
O=C(N/N=C\c1cn[nH]c1-c1ccccc1)c1cccnc1	–	72.2	–	–	–	–
CSCC[C@H](NC(=O)[C@H]1CC[C@H](CNC(=O)[C@@H](N)Cc2ccccc2)CC1)C(=O)O	–	–	–	·	·	·
CC1CCN(C(C(=O)Nc2ccc3c(c2)OCO3)c2ccccc2)CC1 (configuration not stated)	–	47.9	–	·	·	·
CN(C(=O)c1ccccc1C(=O)OCC(=O)Nc1ccc(OC(F)F)cc1)c1ccccc1	·	–	·	·	·	·
CC(OC(=O)C1CC(=O)N(Cc2ccccc2)C1)C(=O)Nc1cccc(C#N)c1 (configuration not stated)	–	–	–	·	·	·
SMILES	PolyA inhibitor	AHR activator	HSF1 inhib	Hsp70 act	STAT3 act	PERK inh
CS(=O)(=O)N(CC(=O)N1CCCC1)c1ccc(Cl)cc1	–	–	–	·	·	·
COc1ccccc1N=NC1C(=O)N(C(N)=S)N=C1C (configuration not stated)	–	64.2	–	·	·	·
Cc1ccc(C2CCN(C(=S)NC(C)(C)C)C2)cc1 (configuration not stated)	–	–	-66	–	–	–
COc1ccc(C(=O)CC(=O)C(=O)Nc2cc(Cl)c(OC)cc2OC)cc1	–	76.8	–	–	–	–
COc1cccc(C2CC(c3ccc(Br)cc3)=NN2C(=O)c2ccncc2)c1OC (configuration not stated)	–	–	–	–	–	–
Cc1cc(C)cc(NC(=O)C(OC(=O)c2cc[n+]([O-])cc2)c2ccccc2)c1 (configuration not stated)	·	–	·	·	·	·
O=C(O)CC(Cc1ccccc1)C(=O)NCC12CC3CC(CC(C3)C1)C2 (configuration not stated)	–	–	–	–	–	3.2
C=CCNC(=O)c1ccccc1NC(=O)c1ccccc1SC	–	76.7	–	–	–	–
O=c1[nH]c(CSc2ncn[nH]2)nc2ccccc12	–	–	–	·	·	–
Nc1ccccc1-c1nnc(-c2ccccc2N)n1N	–	48.2	–	–	–	–
CCCCCn1c(=N)n(CC(O)COc2ccccc2OC)c2ccccc21 (configuration not stated)	–	49	–	–	–	–
